In ChEMBL document CHEMBL4513216, “Probing the Open Global Health Chemical Diversity Library for Multistage-Active Starting Points for Next-Generation Antimalarials” (ACS Infect Dis, 2020) one finds cytotoxicity data, which are given here for 96 compounds.

Structures are written as SMILES.

The series is described as follows: Toxicity liver stage against HepG2, at 10uM. The series is classed as cell-based. Also noted: test concentration 10 uM, cell line HepG2-A16-CD81EGFP. Particulars: human, HepG2-A16-CD81EGFP cells; read-out: INHIBITION
The method, boiled down: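 Uninfected HepG2-A16-CD81EGFP cells, 3 × 10^3 per well, 1536-well, plated on prespotted compound at 10 μM final, parasite-free screening media added to match infected plates; puromycin 10 μM positive, DMSO 0.5% negative; run in parallel with 48 h PbLuc assay at 37 °C, 5% CO2; viability by CellTiter-Glo luminescence, normalized to controls.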
In the case of `CCc1ncc2c(n1)CN(Cc1nc(-c3ccsc3)oc1C)CC2`, the cytotoxicity at 10 µM is -8.6%.

Turning to `Cc1ccn(CC(=O)Nc2cc(-c3ccncc3)[nH]n2)n1`, the cytotoxicity at 10 µM was -14.8%.

For the compound `CCc1nnc2n1CCN(C(=O)c1cnc3c(cnn3C(C)C)c1)C2`, the cytotoxicity at 10 µM is -7.58%.

Take `COCC(=O)N1CC(c2ccnc(Nc3cc(C(F)(F)F)ccn3)n2)C1`: the cytotoxicity at 10 µM was determined as 11.2%.

On to `Cc1ccc(C(=O)NS(C)(=O)=O)cc1I`, for which the cytotoxicity at 10 µM was determined as 6.22%.

Take `CCc1nnc(CN(C)Cc2cccc(C(=O)Nc3nccs3)c2)o1`: the cytotoxicity at 10 µM was -2.97%.

`CC(C)(C)c1cnc(CN2CCC(NC(=O)CC3CCCC3)CC2)o1`: the cytotoxicity at 10 µM is -15.5%.

Take `CC(=O)N1CCCC(C(=O)NCCc2csc(-c3ccncc3)n2)C1` (stereo unspecified): the cytotoxicity at 10 µM stood at 5.12%.

As to `Cc1cc(NC(=O)CN2CCCC(Cn3cncn3)C2)on1` (stereo unspecified), the cytotoxicity at 10 µM turned out to be 1.68%.

`O=C(N[C@@H]1CNCCC[C@H]1O)c1ccc(OCc2ccccc2)cc1`: the cytotoxicity at 10 µM is -3.39%.

As for `CC(C)C(=O)NS(=O)(=O)c1ccc(F)c(C(F)(F)F)c1`, the cytotoxicity at 10 µM was -2.32%.

On to `Fc1ccc2[nH]c(CO[C@H]3CN(CC4CC4)C[C@H]3F)nc2c1`, for which the cytotoxicity at 10 µM was -2.74%.

On to `CNC(=O)c1ccc2c(c1)C1(CCN(CC3CC3)CC1)C(=O)N2`, for which the cytotoxicity at 10 µM was -0.843%.

As for `O=C(c1cscn1)N1CC[C@H]2C[C@@H](c3ccncn3)O[C@@H]2C1`, the cytotoxicity at 10 µM is -76.6%.

As for `c1ccc(O[C@H]2COCCN(CC3CC3)C2)cc1`, the cytotoxicity at 10 µM was 5.76%.

For the compound `CC(C)(CNC(=O)Nc1ccc(S(=O)(=O)C(F)F)cc1)N1CCOCC1`, the cytotoxicity at 10 µM came out at 4.44%.

Consider `O=C(N1CCCC1)N1CCC2(CC(=O)N(c3ccc4c(c3)OCO4)C2)C1` (stereo unspecified), for which the cytotoxicity at 10 µM is 9.79%.

In the case of `CCCN1CCCn2nc(CNS(=O)(=O)c3cnn(CC)c3)cc2C1`, the cytotoxicity at 10 µM is -7.23%.

For the compound `COc1ncccc1CN1C[C@@H]2COC[C@]2(COCC(=O)N(C)C)C1`, the cytotoxicity at 10 µM was found to be 7.81%.

Take `Cc1cccc(N2CC[C@@H]3[C@@H](CO[C@H]3CNC(=O)c3ccco3)C2)n1`: the cytotoxicity at 10 µM is -1.67%.

As for `O=C(NCCN1CCOCC1)NCc1ncc(-c2ccccc2)o1`, the cytotoxicity at 10 µM turned out to be 1.26%.

As to `Cc1nc(Nc2ccc(Cl)cn2)sc1C(=O)NCCCN1CCCCC1`, the cytotoxicity at 10 µM came out at 1.66%.

Take `O=C(CC1CC1)N1Cc2nccn2CC(COc2cccnc2)C1` (stereo unspecified): the cytotoxicity at 10 µM came to 5.09%.

As to `CCc1ccc(CN2CCC3(CC2)C(=O)N(C)CCN3CC)cc1`, the cytotoxicity at 10 µM was -4.13%.

`CN1CCCC1CCNC(=O)c1ccccc1-n1cnc(CN)c1` (stereo unspecified): the cytotoxicity at 10 µM is 8.6%.

On to `CCS(=O)(=O)N1CCCC2(CCCN2Cc2cccc(Cl)c2)C1` (stereo unspecified), for which the cytotoxicity at 10 µM was -143%.

For the compound `CCn1ncc2c1C(COCC1CC1)CN(c1ccc(C)nn1)C2` (stereo unspecified), the cytotoxicity at 10 µM is 11.4%.

On to `Cc1cnn(CC2CCCCN2C(=O)c2cccc(C(N)=O)c2)c1` (stereo unspecified), for which the cytotoxicity at 10 µM was -0.775%.

Regarding `CN(Cc1ccco1)C(=O)NC(Cn1ccnc1)C(C)(C)C` (stereo unspecified), the cytotoxicity at 10 µM is -3.36%.

As for `CCNS(=O)(=O)c1ccc(C)c(C(=O)N(C)Cc2ccco2)c1`, the cytotoxicity at 10 µM is 0.685%.

For the compound `CCC1CCCN(Cc2nc3ccccc3c(=O)[nH]2)C1` (stereo unspecified), the cytotoxicity at 10 µM is -46%.

In the case of `CCCN(CCc1ccccn1)C(=O)CCc1cnn(C)c1`, the cytotoxicity at 10 µM was -2.84%.

As to `CN(C)C(=O)CO[C@H]1CN(Cc2ccccc2)[C@@H]2CCCO[C@H]12`, the cytotoxicity at 10 µM was -8.1%.

In the case of `O=C(NCCO)C1CN(c2cncnc2)CCO1` (stereo unspecified), the cytotoxicity at 10 µM was -29.9%.

`Cn1cc(C(=O)NC2CCCC2)c(-c2cccnc2)n1`: the cytotoxicity at 10 µM turned out to be 10.3%.

Consider `Cn1cc(C2(C)CN(c3ncccc3C#N)CCO2)cn1` (stereo unspecified), for which the cytotoxicity at 10 µM was 4.48%.

With `CCOC(=O)N1CC2(CCNCC2)c2cc(Cl)ccc21`, the cytotoxicity at 10 µM was -0.449%.

Turning to `CCC1c2ccsc2CCN1C(=O)NCc1cc(C)on1` (stereo unspecified), the cytotoxicity at 10 µM is -10.2%.

With `CCCNC(=O)NC(=O)CNc1c(F)cccc1N1CCCC1`, the cytotoxicity at 10 µM is 0.266%.

On to `Cc1nc(C)n(CC2CCCN2c2ccnc(-c3ccccc3)n2)n1` (stereo unspecified), for which the cytotoxicity at 10 µM stood at 9.69%.

With `Cc1ccc(F)c(NCC(C)(C)S(C)(=O)=O)c1`, the cytotoxicity at 10 µM is -7.6%.

As to `Cn1cc(NC(=O)NCc2ccoc2)ccc1=O`, the cytotoxicity at 10 µM came to 4.14%.

For `Cc1cc2n(n1)CCN(c1nc(N)nc3c1CCNCC3)C2`, the cytotoxicity at 10 µM came to 7.04%.

Consider `Cc1cccnc1NC(=O)CSc1ccc2c(c1)OCCO2`, for which the cytotoxicity at 10 µM is -1.66%.

With `CN(C)CC1(O)CCN(S(=O)(=O)c2ccc(F)c(F)c2)C1` (stereo unspecified), the cytotoxicity at 10 µM was -0.954%.

Turning to `COCC(=O)N(Cc1cccnc1)CC1CCN(C2CCCC2)CC1`, the cytotoxicity at 10 µM was 1.49%.

For `O=C(NCCN1CCNCC1)c1c(O)c2ccccc2[nH]c1=O`, the cytotoxicity at 10 µM is 21%.

Turning to `COc1cccc2c1OCC(NCc1cnn(-c3ccccc3)c1)C2` (stereo unspecified), the cytotoxicity at 10 µM is -0.517%.

As to `COc1ccc(-c2noc(C3CCS(=O)(=O)C3)n2)cc1OC` (stereo unspecified), the cytotoxicity at 10 µM was found to be 5.4%.

Consider `O=C(c1ccc(-n2ccnc2)nn1)N1CCCCC1Cn1cccn1` (stereo unspecified), for which the cytotoxicity at 10 µM is -4.49%.

Turning to `CS(=O)(=O)Cc1ccc(C(=O)NCC2Cc3ccccc3O2)cc1` (stereo unspecified), the cytotoxicity at 10 µM amounted to 6.6%.

Consider `CC(C)N(C)S(=O)(=O)c1ccc2c(c1)CCN(C(=O)c1ccccn1)C2`, for which the cytotoxicity at 10 µM amounted to 10.3%.

With `C/C=C(\C)CN1C[C@H](NC(=O)CCOC)[C@@H](c2ccc(C)o2)C1`, the cytotoxicity at 10 µM stood at 7.06%.

As for `CC(C(N)=O)N1CCc2onc(-c3cccc(F)c3)c2C1` (stereo unspecified), the cytotoxicity at 10 µM was found to be 3.38%.

In the case of `O=C(NC1CCCC1)N1C[C@H]2CN(c3ccccn3)C[C@@]2(C(=O)O)C1`, the cytotoxicity at 10 µM stood at 6.12%.

`CC1CCN(c2nc3c(cnn3-c3ccccc3)c(=O)[nH]2)CC1`: the cytotoxicity at 10 µM was -9.5%.

As to `O=C(O)[C@@H]1CCCN1c1nccc(Nc2ccccc2)n1`, the cytotoxicity at 10 µM stood at 12.2%.

On to `CCN(CC)S(=O)(=O)c1cc2c3c(c1)c(C)cc(=O)n3CC2`, for which the cytotoxicity at 10 µM was determined as 5.45%.

Take `NCc1ccc(OC(F)F)cc1OC(F)F`: the cytotoxicity at 10 µM is -43%.

As to `CN(Cc1cnn(C)c1)C(=O)CCC(=O)c1ccc2c(c1)OCCO2`, the cytotoxicity at 10 µM was -1.14%.

As for `CC(C)NC(=O)NCc1nnc2n1C(C(=O)N(C)C)CC2` (stereo unspecified), the cytotoxicity at 10 µM was 5.45%.

With `CCCc1n[nH]c(C2CN(Cc3nnc(C4CC4)o3)CCO2)n1` (stereo unspecified), the cytotoxicity at 10 µM was -20.2%.

`CC(C)c1nnc(N2C[C@H]3CC[C@@H](C2)N(Cc2ccccc2)C3)s1`: the cytotoxicity at 10 µM was -3.86%.

`N#Cc1ccc(CNC(=O)NC2CCN(c3ncccn3)CC2)cc1`: the cytotoxicity at 10 µM came out at 11.3%.

With `COCCN1CCC12CCN(C(=O)c1ccc(C)nc1)C2` (stereo unspecified), the cytotoxicity at 10 µM is -102%.

Turning to `CCn1c(C)nnc1CN(C)C1CCN(CCS(=O)(=O)CC)C1` (stereo unspecified), the cytotoxicity at 10 µM is -1.17%.

Take `Cc1oc(-c2nc(C#N)c(N(C)C)o2)cc1S(=O)(=O)N1CCCC1`: the cytotoxicity at 10 µM is -8.87%.

For `Fc1cccc(N2CCc3ncnc(N4CCOCC4)c3CC2)c1`, the cytotoxicity at 10 µM worked out at 9.49%.

In the case of `Cc1nccn1-c1cc(CNC(=O)CCNC(=O)OC(C)(C)C)ccn1`, the cytotoxicity at 10 µM is -1.7%.

As to `CCC(=O)N1CCN(c2nc(C)nc3c(C)nn(C)c23)CC1`, the cytotoxicity at 10 µM was 12.4%.

Consider `CCC(CNC(=O)Nc1cnn(CC)c1)N1CCc2ccccc2C1` (stereo unspecified), for which the cytotoxicity at 10 µM is 4.72%.

In the case of `Cc1cnn(C2CCN(Cc3ccccc3)C2)c1N` (stereo unspecified), the cytotoxicity at 10 µM was -3.76%.

Consider `Cc1ncc(CNC(CCO)C2CCCCC2)s1` (stereo unspecified), for which the cytotoxicity at 10 µM is -48.7%.

Turning to `Cc1cc(CN2CCOC(CNc3cccnn3)C2)no1` (stereo unspecified), the cytotoxicity at 10 µM was -18.4%.

`CCOc1ccc(CNCCCn2ccnc2)cc1OC`: the cytotoxicity at 10 µM was -4.78%.

In the case of `Cc1cc(NCCn2cccn2)n2ncnc2n1`, the cytotoxicity at 10 µM is -2.27%.

With `C[C@H](NC(=O)c1cnc(-c2ccccc2)nc1O)C(N)=O`, the cytotoxicity at 10 µM stood at 7.06%.

For the compound `CCCN(Cc1cccnc1)C(=O)C1CCNC1` (stereo unspecified), the cytotoxicity at 10 µM amounted to 8.97%.

Regarding `COc1cc(CNC(C)Cn2cccn2)cc2c1OCO2` (stereo unspecified), the cytotoxicity at 10 µM was determined as 1.58%.

As to `CS(=O)(=O)N1C[C@H]2CNC[C@@]2(C(=O)NCCCc2ccccc2)C1`, the cytotoxicity at 10 µM came out at 0.334%.

Regarding `COCCN1CCC(CNC(=O)c2ccnc(-n3ccnc3)c2)CC1`, the cytotoxicity at 10 µM was -1.63%.

Regarding `COCC(=O)NCc1cnc(C)nc1-c1cn(C)c2ccc(OC)cc12`, the cytotoxicity at 10 µM is 11.9%.

On to `COCCCC1(C(=O)O)CCCN(Cc2ccccc2C)C1` (stereo unspecified), for which the cytotoxicity at 10 µM was -4.58%.

For the compound `CCO[C@H]1C[C@@H](O)C12CCN(C(=O)CCN1CCCC1=O)CC2`, the cytotoxicity at 10 µM was found to be 2.12%.

For `CC[C@@H](CO)NC(=O)c1cccc(CCC(C)(C)O)c1`, the cytotoxicity at 10 µM is -3.33%.

Consider `Cc1[nH]ncc1C(=O)NCC1CCC2(CC1)OCCO2`, for which the cytotoxicity at 10 µM was -8.2%.

For the compound `NC(=O)CS(=O)(=O)Cc1csc(-c2ccccc2)n1`, the cytotoxicity at 10 µM is -9.59%.

Turning to `CCc1cc(NC2CCN(S(C)(=O)=O)CC2)n2nc(C)c(C)c2n1`, the cytotoxicity at 10 µM was -12.2%.

Regarding `COc1cc(N2CCCC(c3ncc[nH]3)C2)ncn1` (stereo unspecified), the cytotoxicity at 10 µM was 3.47%.

`NC(=O)c1ccc(S(=O)(=O)NC2CCN(Cc3ccccc3)C2=O)cc1` (stereo unspecified): the cytotoxicity at 10 µM was -9.96%.

In the case of `O=C(Nc1cc(C(F)(F)F)c[nH]c1=O)c1ccco1`, the cytotoxicity at 10 µM is -8.28%.

As for `O=C(Cc1cccc(F)c1)NCCNc1ncccn1`, the cytotoxicity at 10 µM is -6.71%.

Regarding `COCCOCC(=O)N1C[C@@H]2CC[C@H](Oc3ccccc3)[C@@H]2C1`, the cytotoxicity at 10 µM was -27.9%.

Regarding `Cn1cc(CN2CCCCC2c2ccc(-c3cccc(Cl)c3)nc2)cn1` (stereo unspecified), the cytotoxicity at 10 µM is -8.51%.

Regarding `O=C(c1ccncc1F)N1CCc2ncnc(N3CCOCC3)c2CC1`, the cytotoxicity at 10 µM is -75%.

As to `CCCc1noc(C2CC(=O)N(Cc3ccccc3)C2)n1` (stereo unspecified), the cytotoxicity at 10 µM is -2.62%.
